This is one part of a sample in which hits are shown more often than they occur.
UPR XBP1 act – adaptive UPR (XBP1) activation. CHO-XBP1 luciferase reporter, IRE1-XBP1 UPR activation, luminescence; percent of tunicamycin response, DMSO as zero. activation, % at 20 µM. 330,000 tested, 0.33% active. AID 463104;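 active = versus positive control, 20 µM dose yields 30% or more activation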;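 also: 100% = tunicamycin at 10 µg/mL and 0% = DMSO only wells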
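Material – CHO cell line with stable XBP1 luciferase reporter · Buffer or medium – F12 plus 10% FBS · Compound – single point, 20 µM final compound, 1% DMSO · Schedule – 16-18 h cell attachment at 37 °C, then 6 h compound exposure · Signal – Steady-Glo luminescence read · Benchmarks – high control tunicamycin 10 µg/mL final, low control DMSO vehicle only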
CTSL1 counter – cathepsin L1 inhibition, PFM18AAP counter-screen; 300,000 tested, 0.49% active; recombinant F. hepatica cathepsin L1, Z-Leu-Arg-MCA fluorescence; inhibition, % at 5.96 µM; AID 1906;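 active = inhibition above the mean of all tested compounds plus 3 SD, set per screening campaign, cut at about 17% in these data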;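 also: 0% = plate median of test compound wells and 100% = 1 µM Z-Phe-Ala-diazomethylketone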
CHOP inh – inhibitors of CHOP induction in ER stress response. CHO-K1 CHOP-promoter luciferase, tunicamycin-induced, 15-18 h. inhibition, % at 10 µM. 220,000 tested, 3.8% active. AID 2732;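 active = compounds that reduced the stress-induced luciferase reporter signal by more than about 70% of percent inhibition, limit read from the data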;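 also: 0% = tunicamycin plus vehicle and 100% = wells without tunicamycin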
UCH37 DUB inh – inhibitors of human deubiquitinating enzyme UCH37. purified proteasome/UCH37, Ub-AMC cleavage fluorescence. inhibition, % (test concentration not listed). 330,000 tested, 0.33% active;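 active = mean inhibition over replicate wells above about 20%, limit read from the data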;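 also: 0% = compound-free wells with enzyme and 100% = wells lacking proteasome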
Target sequence (Q9Y5K5 whole entry, looked up): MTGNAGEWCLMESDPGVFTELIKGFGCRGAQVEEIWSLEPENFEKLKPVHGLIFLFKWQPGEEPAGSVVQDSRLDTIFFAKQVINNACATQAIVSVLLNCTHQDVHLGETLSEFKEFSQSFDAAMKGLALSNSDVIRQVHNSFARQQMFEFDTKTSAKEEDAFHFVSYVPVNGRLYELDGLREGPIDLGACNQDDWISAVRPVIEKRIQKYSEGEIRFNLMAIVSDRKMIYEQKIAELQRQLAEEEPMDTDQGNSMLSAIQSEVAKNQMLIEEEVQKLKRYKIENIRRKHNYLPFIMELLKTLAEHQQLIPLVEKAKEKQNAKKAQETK
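assay system = human UCH37 enzyme supplied as purified proteasome complex | amount = proteasome at 0.15 nM in the dispensed enzyme solution | schedule = 30 min compound-proteasome preincubation then 25 min substrate reaction, room temperature | measured by = fluorescence, ex 355 nm, em 460 nm | benchmarks = no-proteasome wells (full inhibition) and compound-free wells (no inhibition)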
UPR CHOP act – activators of apoptotic arm of unfolded protein response (CHOP) | 330,000 tested, 0.34% active | activation, % at 10 µM | CHO-CHOP luciferase reporter, UPR activation, luminescence; percent of tunicamycin response over DMSO baseline | AID 449763;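 active = at 10 µM dose, activation of 40% or more, normalized to positive control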;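 also: 100% = tunicamycin at 10 µg/mL and 0% = DMSO alone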
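Assay system: CHO-CHOP cells, stable luciferase reporter of PERK-eIF2a-CHOP signalling / Buffer or medium: F12 plus 10% serum / Compound dosing: one dose, 10 µM in 0.5% DMSO / Times: 6 h compound treatment, 37 °C / Technique: luciferase luminescence / Read-out: % reporter activation, DMSO baseline versus tunicamycin full activation / Benchmarks: tunicamycin and DMSO controls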
The depositor's hits bear a star; · = not tested or not shown.

SMILES | UPR XBP1 act | CTSL1 counter | CHOP inh | UCH37 DUB inh | UPR CHOP act
COc1ccc(C2CC(c3ccccc3O)=NN2c2ccccc2)cc1 (stereo unspecified) | -2 | 11 | · | -368 | -1
C=CCN1CCc2c(cc(O)c(O)c2Cl)C(c2ccccc2)C1 (stereo unspecified) | -2 | 4 | 16 | 2 | -2
Fc1ccc(Nc2nc(N3CCOCC3)nc(N3CCOCC3)n2)cc1Cl | 6 | -3 | · | -2 | 3
COc1ccc(NC2=CC(c3ccc(F)cc3)N(c3ccc(OC)cc3)C2=O)cc1 (stereo unspecified) | 1 | 2 | 82* | -99 | 4
CC(Cn1nnc([N+](=O)[O-])n1)=NNC(=O)c1ccc(C)cc1 | · | · | · | 7 | ·
Nc1nonc1-n1nnc(C(=O)NN=Cc2c(Cl)cccc2Cl)c1CSC1=NCCS1 | · | · | · | 0 | ·
COc1c(C=NNc2nc(N3CCCCC3)nc(N3CCCCC3)n2)cccc1[N+](=O)[O-] | · | · | · | 4 | ·
COc1ccc(C)cc1NCC(=O)Nc1ccc(C(C)(C)C)cc1 | 4 | -2 | 70* | 0 | 1
CCn1nc(C)c(C=NNC(=O)c2ccoc2C)c1C | · | · | · | 4 | ·
COc1cc(S(=O)(=O)N2CCOCC2)ccc1NC(=O)CSc1nnc(N)s1 | 0 | -1 | 10 | 30* | -1
CC(Nc1cc(N2CCCC2)ccc1[N+](=O)[O-])c1ccccc1 (stereo unspecified) | 0 | 2 | 10 | 5 | 2
Fc1ccc(NN=Cc2ccc(N3CCOCC3)cc2)c(F)c1 | · | · | · | -6 | ·
COC(=O)CCC(=O)N1CN2CN(C(=O)CCC(=O)OC)CC([N+](=O)[O-])(C2)C1 | -1 | 18* | -1 | 3 | -1
Brc1ccc(-c2csc(NN=Cc3ccco3)n2)cc1 | · | · | · | 1 | ·
CCOC(CNC(=O)c1cccc([N+](=O)[O-])c1)OCC | -1 | 38* | -21 | 4 | 2
COc1ccc(OCC(=O)Nc2cccc(-c3nc4ccccc4o3)c2)cc1 | 0 | 1 | 75* | -1 | 2
CCCCOc1ccc(/C=C/C(=O)Nc2ccc([N+](=O)[O-])cc2C)cc1 | 1 | -1 | 80* | 6 | -1
CSc1ccc(C=NNc2ccc(S(=O)(=O)Nc3ccccc3C(=O)O)cc2[N+](=O)[O-])cc1 | -1 | · | · | 22* | 2
Cc1ccccc1Cn1c(=O)n(-c2ccccc2)c(=O)c2ccc(C(=O)NCc3ccco3)cc21 | -1 | -2 | 81* | 3 | 1
Cc1cccc(C=Nn2c(C)nc3ccccc3c2=O)c1 | · | · | · | 6 | ·
CC12CCC(C/C1=N\N=C1\NC(=O)/C(=C\c3ccc(Cl)cc3)S1)C2(C)C (stereo unspecified) | 12 | 3 | 93* | · | 6
Cc1c(O)ccc(C=NNc2nc(-c3cccnc3)nc3ccccc23)c1O | · | · | · | 2 | ·
Cc1cc(NC(=O)CSc2nc3ccccc3c(=O)n2Cc2ccccc2)no1 | -2 | -1 | 34 | 1 | 0
Oc1ccc(C=NNc2ccc3ccccc3c2)c(O)c1 | · | · | · | -6 | ·
COc1cc(/C=N/N=C(/N)c2nonc2N)cc(Br)c1OCc1cccc(C)c1 | 4 | 4 | 71* | · | 2
SMILES | UPR XBP1 act | CTSL1 counter | CHOP inh | UCH37 DUB inh | UPR CHOP act
O=C(CSc1ncn[nH]1)Nc1nc(-c2ccccc2)cs1 | -1 | 4 | 34 | 28* | 1
O=C(CCC(=O)NN=Cc1ccc(Br)o1)NN=Cc1ccc(Br)o1 | · | · | · | 2 | ·
O=C(NC1CCCCC1)N1CCSC1=Nc1ccccc1 | -2 | -1 | 89* | 4 | -1
O=[N+]([O-])c1ccc(-c2nn(-c3ccccc3)cc2/C=N/n2c(-c3ccncc3)n[nH]c2=S)cc1 | 1 | 2 | 94* | · | 3
O=C(COC(=O)CCC1CCCC1)Nc1ccc(Cl)cn1 | -3 | -8 | 73* | 0 | 1
CCOc1ccc(-c2nc(CSCC(=O)NC3CC3)c(C)o2)cc1 | -14 | -4 | · | 2 | -11
C=CCN1CCc2cc(O)c(O)cc2C(c2ccccc2)C1 (stereo unspecified) | -8 | 9 | 95* | 2 | -1
Cn1c(=O)c2c(-c3ccccc3)n(-n3cnnc3)cc2n(C)c1=O | -6 | 25* | -22 | 0 | 1
CCc1ccc2[nH]c(=O)c(CN(CCCN3CCOCC3)C(=O)Nc3ccc(F)cc3)cc2c1 | 8 | 4 | 71* | -1 | 0
CN(N=Cc1ccc(O)cc1O)c1ncc(C(F)(F)F)cc1Cl | · | · | · | -4 | ·
COc1cc(C=NN2CCN(c3ccccc3OC)CC2)ccc1OC(C)=O | · | · | · | -1 | ·
COC(=O)c1ccc2c(=O)n(Cc3ccc4c(c3)OCO4)c(=S)[nH]c2c1 | 13 | 1 | · | 1 | 2
CCN(Cc1ccccc1)c1ccc(C=NNC(=S)NC(C)C)cc1 | · | · | · | -52 | ·
O=c1cc2c(nn1Cc1ccccc1Cl)-c1ccccc1CC2 | 2 | 0 | 86* | -1 | 1
CC1CCC2(CC1)NC(=O)N(NC(=O)CCl)C2=O (stereo unspecified) | -2 | 17* | 6 | 3 | 0
COc1ccc(C=Nn2cnnc2)cc1COc1ccccn1 | · | · | · | 4 | ·
Cn1c(-c2cc(Cl)ccc2O)nc2c1c(=O)[nH]c(=O)n2Cc1ccccc1 | 1 | -1 | 35 | -9 | 0
O=C(Nc1ccc(S(=O)(=O)NCc2ccccc2)cc1)Nc1ccc2c(c1)OCO2 | 0 | 1 | 84* | 4 | 2
CC1CN(c2nc(-c3ccccc3)nc3ccccc23)CC(C)O1 (stereo unspecified) | 0 | 1 | 82* | -6 | -1
N#CCCn1cc(C=N/N=C2\NC(=O)C(CC(=O)O)S2)c(-c2ccc(F)cc2)n1 (stereo unspecified) | · | · | · | 5 | ·
COc1ccc(O)c(C2(O)C(=O)c3ccccc3C2=O)c1 | -3 | -7 | 15 | 0 | -1
Clc1ccc(Cn2ncc3c(N4CCCCC4)ncnc32)cc1 | 3 | -1 | 58 | 3 | 0
Cc1ccc(C(=O)CSc2nnc3c4ccccc4nc(C(C)(C)C)n23)cc1 | -2 | 2 | 70* | 4 | -2
CCOC(=O)c1c(C)[nH]c(C(=O)COC(=O)C2(C)CC2(Cl)Cl)c1C (stereo unspecified) | 5 | 3 | 81* | 5 | 1
CCCCCCCc1ccc(-c2ccc(O)cc2)nc1 | 2 | -1 | 96* | 0 | 8
COc1ccc2c(c1)Cc1sc(NC(=O)c3ccccc3)nc1-2 | 3 | 4 | 84* | -63 | 8
Cc1c(NC(=O)Nc2cccs2)cccc1[N+](=O)[O-] | -3 | 17* | 24 | 4 | -1
CS(=O)(=O)N(CC(O)CON=C1c2ccccc2-c2ccccc21)c1ccc(F)cc1 (stereo unspecified) | 1 | 1 | 73* | 2 | 2
COC(=O)c1ccc(Oc2nc3c(c(=O)n(C)c(=O)n3C)n2CCC(C)C)cc1 | -4 | 0 | 75* | 7 | 1
